Published values of several laboratories.
Lines come from different studies, so protocols differ.
Target: Interleukin-1 receptor-associated kinase 4 (IRAK4, Homo sapiens, UniProt Q9NWZ3)
Sequence (Q9NWZ3 1-460, as in one of the studies): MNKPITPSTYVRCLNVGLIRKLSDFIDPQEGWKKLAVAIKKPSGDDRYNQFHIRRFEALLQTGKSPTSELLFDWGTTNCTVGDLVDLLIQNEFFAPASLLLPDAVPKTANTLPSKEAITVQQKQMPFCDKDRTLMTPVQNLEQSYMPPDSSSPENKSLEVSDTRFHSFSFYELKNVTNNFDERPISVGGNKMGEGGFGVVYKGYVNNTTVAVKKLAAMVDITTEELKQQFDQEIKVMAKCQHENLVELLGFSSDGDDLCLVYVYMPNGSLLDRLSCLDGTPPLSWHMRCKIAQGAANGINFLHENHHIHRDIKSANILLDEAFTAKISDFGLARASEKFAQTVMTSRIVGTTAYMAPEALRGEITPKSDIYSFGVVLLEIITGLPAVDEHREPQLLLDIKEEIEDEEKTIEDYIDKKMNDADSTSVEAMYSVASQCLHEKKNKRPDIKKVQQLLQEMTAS

SMILES	test	setting	remaining binding [%]
CC1CCCN1c1nccc(-c2cnn3ncccc23)n1 (centres unmarked)	binding	1 µM	84
O=C(c1ccc(Nc2ncc(Cl)c(-c3ccc(Cl)s3)n2)cc1)N1CCC(N2CCCC2)CC1	binding, competition with immobilised ligand	1 µM	60
Cn1cc(Cl)c2c(Oc3c(F)cc(Nc4cc(Cl)nc(N)n4)cc3F)ccnc21	cell-free assay, competition with immobilised ligand	0.1 µM	90
C[C@@H]1CCN(c2nccc(-c3cnn4ncccc34)n2)C1	binding	1 µM	100
O=C(NCCCN1CCOCC1)c1ccc(Nc2ncc(Cl)c(-c3ccc(Cl)s3)n2)cc1	binding, competition with immobilised ligand	1 µM	75
CCN1CCN(Cc2ccc(C(=O)Nc3ccc(C)c(Oc4ccc5c(c4)CC(=O)N5)c3)cc2C(F)(F)F)CC1	binding, competition with immobilised ligand	1 µM	84
O=C(O)[C@H]1[C@H](Cn2nnc3ccccc3c2=O)CC[C@@H]1C(=O)c1ccc(OCCC2CCOCC2)cc1	cell-free assay, competition with immobilised ligand	1 µM	76
c1cnn2ncc(-c3ccnc(N4CCC45COC5)n3)c2c1	binding	1 µM	79
Cc1cnc(Nc2ccc(C(=O)N3CCC(N4CCCC4)CC3)cc2)nc1-c1cc2ccccc2s1	binding, competition with immobilised ligand	1 µM	45
N[C@@H]1CCN(c2nccc(-c3cnn4ncccc34)n2)C1	binding	1 µM	99
FC(F)(F)Oc1cccc(-c2cnc3ccc(-c4ccncc4)nn23)c1	cell-free assay, competition with immobilised ligand	5 µM	1.6
CCS(=O)(=O)c1cc2cc(C[C@](O)(CC(C)(C)c3ccc(F)cc3C(N)=O)C(F)(F)F)[nH]c2cn1	cell-free assay, competition with immobilised ligand	1 µM	100
COc1ccnn2ncc(-c3ccnc(N(C)C)n3)c12	binding	1 µM	80
CNCc1ccccc1-c1csc([C@H](C)Nc2nc(C)nc3cc(OC)c(OC)cc23)c1	cell-free assay, competition with immobilised ligand	1 µM	89
CN(C)c1nccc(-c2cnc3ncccn23)n1	binding	1 µM	74
COc1cnc(Nc2cccc(S(N)(=O)=O)c2)nc1N1CCN(c2ccccc2)CC1	binding, competition with immobilised ligand	1 µM	65
O=C1NC(c2ccccn2)Sc2ccccc21 (centres unmarked)	cell-free assay, competition with immobilised ligand	1 µM	100
O=C(Nc1c[nH]nc1C(=O)NC1CCNCC1)c1cc(F)cc(F)c1	binding, competition with immobilised ligand	1 µM	100
O=C(Nc1ccc(Oc2ccc(F)cc2)cc1)N1CCc2ncccc2[C@H]1c1ccc(F)cc1	cell-free assay, competition with immobilised ligand	1 µM	96
CNC(=O)[C@@H]1CC[C@@H](n2c(-c3ccc4cnccc4c3)nc3ccc(C(=O)NCc4cccc(C(N)=O)c4)cc32)C1	binding, competition with immobilised ligand	1 µM	100
